Measured values reported in paper PMC11533547 (Poultry Science, 2024).
No end group written: not given here.

Tests used:
[1] = molecular target: T1, chicken PD-1 protein (Gallus gallus, UniProt A0A1L1RYS1); test: MST affinity of peptides for chicken PD-1 protein; type: binding
T1 sequence (A0A1L1RYS1 1-304): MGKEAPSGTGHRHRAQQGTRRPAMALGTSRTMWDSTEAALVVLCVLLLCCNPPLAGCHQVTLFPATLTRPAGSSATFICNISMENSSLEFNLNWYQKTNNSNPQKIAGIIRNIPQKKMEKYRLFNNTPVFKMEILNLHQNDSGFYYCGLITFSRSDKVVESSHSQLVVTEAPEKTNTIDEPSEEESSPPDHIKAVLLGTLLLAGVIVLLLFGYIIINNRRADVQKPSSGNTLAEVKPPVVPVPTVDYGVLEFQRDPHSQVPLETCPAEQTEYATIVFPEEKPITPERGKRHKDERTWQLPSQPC
How it was run: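 Chicken PD-1 protein labelled with a BLUE-NHS amine-reactive dye, then mixed in equal volumes with each peptide from a 2-fold dilution series in PBS (pH 7.4), 1800 to 0.054 nM. Incubated about 5 min, loaded into standard capillaries and read at once by microscale thermophoresis. Chicken PD-L1 protein (100 nM) as positive control. KD reported as the mean of 3 independent experiments.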

[2] = tested on: DT40 cells; test: MTT cell viability assay; type: cell-based, chicken; conditions: 10 to 500 nM peptide, 24 h, OD450

## DAGLYHCLIEYGGADYKTINLK [gDK2-3]
[1]
  Kd: 9.73 nM
[2]
  cell viability (cytotoxicity): no significant effect on cell viability
